# Activity calls are given as the source filed them. The calls are words filed in the database; no cut-off is given here.
# How the values were obtained:
# [1] = molecular target: Sigma non-opioid intracellular receptor 1 (Cavia porcellus, UniProt Q60492); assay: Displacement of [3H]-(+)-pentazocine from guinea pig brain sigma1 receptor by scintillation counting analysis
# [2] = Displacement of [3H]DTG from rat liver sigma2 receptor by scintillation counting analysis in presence of pentazocine
# [3] = Inhibition of P-glycoprotein (unknown origin) expressed in MDCK cells assessed as reduction of calcein-AM transport after 30 mins by fluorescence assay; format: cell-based, Homo sapiens
# How it was run: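 Confluent MDCK-MDR1 monolayers (50,000 cells/well, overnight) preincubated with compound (0.1–100 µM in medium) 30 min at 37 °C, then Calcein-AM added (2.5 µM final) for 30 min. Washed three times with ice-cold PBS; calcein fluorescence read at ex 485/em 535 nm versus untreated basal. EC50 from fit of % fluorescence increase versus log dose.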
# [4] = molecular target: Sigma non-opioid intracellular receptor 1 (Cavia porcellus) (UniProt Q60492); assay: Displacement of [3H]-(+)-pentazocine from guinea pig brain sigma1 receptor at […] by scintillation counting analysis
# Sequence of Sigma non-opioid intracellular receptor 1 (Cavia porcellus) (Q60492 whole entry): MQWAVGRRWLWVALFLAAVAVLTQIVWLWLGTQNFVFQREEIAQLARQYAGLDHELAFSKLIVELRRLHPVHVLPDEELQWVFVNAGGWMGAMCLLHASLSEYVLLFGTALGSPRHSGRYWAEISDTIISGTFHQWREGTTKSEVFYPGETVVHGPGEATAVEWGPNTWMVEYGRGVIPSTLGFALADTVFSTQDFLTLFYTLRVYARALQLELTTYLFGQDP
# MDCK = assay: Inhibition of P-glycoprotein (unknown origin) expressed in MDCK cells assessed as ATP depletion at 100 uM by bioluminescence ATP assay; format: cell-based; conditions: Homo sapiens
# How it was run: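 MDCK-MDR1 cells (human MDR1-transfected) plated, incubated overnight at 37 °C, 5% CO2, then exposed to test compound in complete medium for 2 h at 37 °C. Cells lysed; ATP measured by firefly luciferase/D-luciferin luminescence after 10 min dark adaptation. Percentage ATP depletion reported at 100 μM.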
# [5] = Displacement of [3H]DTG from rat liver sigma2 receptor at 10^-11 M by scintillation counting analysis in presence of pentazocine
# Sequence of Sigma non-opioid intracellular receptor 1 (Q60492 whole entry): as above
Structure (SMILES),Ki [1] [µM],Ki [2] [µM],EC50 [3] [µM],inhibition [4] [%],inhibition (MDCK),inhibition [5] [%]
COc1cc2c(cc1OC)CN(CC(=O)N[C@@H]1CCCc3c(OC)cccc31)CC2,> 5,1.95,9.6,,,
COc1cc2c(cc1OC)CN(CC(=O)N[C@H]1CCCc3c(OC)cccc31)CC2,> 5,1.76,10,,,
COc1cc2c(cc1OC)CN(CC(=O)NC1CCCc3c(OC)cccc31)CC2 (racemic),> 5,1.8,10,,,
COc1cccc2c1CCCC2CCCN1CCC(c2ccc(F)cc2)CC1 (stereo unspecified),,0.0226,1.98,80,,
COc1cc2c(cc1OC)CN(CC(=O)NCc1cn(-c3ccc(F)cc3)c3ccccc13)CC2,> 5,1.62,0.92,,,
COc1cccc2c1CCCC2CCCN1CCC2(CC1)OCc1ccccc12 (stereo unspecified),,0.0406,2.68,76,,
COc1cccc2c1CCCC2CCC(=O)N1CCC(c2ccc(F)cc2)CC1 (stereo unspecified),2.93,6.52,26,,,
COc1cc2c(cc1OC)CN(CCCCc1cn(-c3ccc(F)cc3)c3ccccc13)CC2,1.39,0.00534,0.21,,inactive,
COc1cc2c(cc1OC)CN(CC/C=C1\CCCc3c(OC)cccc31)CC2,,,0.82,,,
COc1cccc2c1CCCC2CCC(=O)N1CCC2(CC1)OCc1ccccc12 (stereo unspecified),0.26,3.21,5.42,,,
COc1cc2c(cc1OC)CN(C(=O)CCCc1cn(-c3ccc(F)cc3)c3ccccc13)CC2,> 5,> 10,2.25,,Active,
COc1cc2c(cc1OC)CN(CCCC(=O)n1c3ccccc3c3ccccc31)CC2,> 5,> 10,0.82,,Active,
COc1cccc2c1CCCC2CCC(=O)N1CCC(C2CCCCC2)CC1 (stereo unspecified),> 5,> 10,30.9,,,
COc1cc2c(cc1OC)CN(CCCC1CCCc3c(OC)cccc31)CC2 (stereo unspecified),,,1.15,,Active,96
COc1cc2c(cc1OC)CN(C(=O)CCC1CCCc3c(OC)cccc31)CC2 (stereo unspecified),> 5,> 10,2.9,,Active,
COc1cc2c(cc1OC)C(=O)N(CCCCc1cn(-c3ccc(F)cc3)c3ccccc13)CC2,> 5,> 10,2.34,,inactive,
COc1cccc2c1CCCC2CCCN1CCC(C2CCCCC2)CC1 (stereo unspecified),,0.0188,1.92,,,
COc1cc2c(cc1OC)C(=O)N(CCCCn1c3ccccc3c3ccccc31)CC2,> 5,> 10,1.91,,30%,
COc1cc2c(cc1OC)CN(CCCCn1c3ccccc3c3ccccc31)CC2,2.19,4e-05,0.42,,Active,

# From ChEMBL document CHEMBL3352454, “From mixed sigma-2 receptor/P-glycoprotein targeting agents to selective P-glycoprotein modulators: small structural changes address the mechanism of interaction at the efflux pump” (Eur J Med Chem, 2015)
